From ChEMBL document CHEMBL2434965, “Lead optimization of an acylhydrazone scaffold possessing antiviral activity against Lassa virus” (Bioorg Med Chem Lett, 2013)
Active and inactive are the calls of the source. The rule behind the calls is not given here.

Test system: Tacaribe virus
Assay: Antiviral activity against Tacaribe virus pseudotype containing viral envelope
Format: functional, organism-based
Settings: Mammarenavirus tacaribeense
In short: (§1)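 Lentivirus-based pseudotypes bearing arenavirus envelope glycoprotein. Each run used three or four replicates per concentration, typically 7 to 14 concentrations spaced 0.25 to 0.7 log apart, up to 50 µM. EC50 per experiment came from a four-parameter one-site dose-response fit. Values across experiments were averaged as geometric means, with relative standard error given as SD/√n relative to the mean.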

With `C/C(=N\NC(=O)[C@@H]1C[C@H]1c1ccccc1)c1ccc(NC(=O)c2ccco2)cc1` the EC50 was 630 nM.

Test system: Guanarito virus
Assay: Antiviral activity against Guanarito virus pseudotype containing viral envelope
Format: functional
Settings: Mammarenavirus guanaritoense
In short: as §1

For `C/C(=N\NC(=O)[C@@H]1C[C@H]1c1ccccc1)c1ccc(NC(=O)c2ccco2)cc1`, the EC50 was 120 nM.

Test system: Sabia virus
Assay: Antiviral activity against Sabia virus pseudotype containing viral envelope
Format: functional
Settings: not given
In short: as §1

`C/C(=N\NC(=O)[C@@H]1C[C@H]1c1ccccc1)c1ccc(NC(=O)c2ccco2)cc1` was tested, and the EC50 was 130 nM.

Test system: Junin virus
Assay: Antiviral activity against Junin virus pseudotype containing viral envelope
Format: functional, organism-based
Settings: Mammarenavirus juninense
In short: as §1

Compound `C/C(=N\NC(=O)[C@@H]1C[C@H]1c1ccccc1)c1ccc(NC(=O)c2ccco2)cc1` has an EC50 of 800 nM.

Test system: Machupo mammarenavirus
Assay: Antiviral activity against Machupo virus pseudotype containing viral envelope
Format: functional
Settings: Mammarenavirus machupoense
In short: as §1

In the case of `C/C(=N\NC(=O)[C@@H]1C[C@H]1c1ccccc1)c1ccc(NC(=O)c2ccco2)cc1`, the EC50 is reported as 730 nM.

Test system: Lassa virus
Assay: Antiviral activity against Lassa virus by plaque reduction assay
Format: functional, organism-based
Settings: Mammarenavirus lassaense

For `C/C(=N\NC(=O)[C@@H]1C[C@H]1c1ccccc1)c1ccc(NC(=O)c2ccco2)cc1`, the Activity was “Active”.

Test system: Lassa virus
Assay: Antiviral activity against Lassa virus pseudotype containing envelope glycoprotein incorporated in lentivirus infected in human 293T/17 cells by luciferase reporter gene assay
Format: functional, organism-based
Settings: Mammarenavirus lassaense, HEK-293T
In short: as §1

Going from `C/C(=N\NC(=O)[C@@H]1C[C@H]1c1ccc(C(C)(C)C)cc1)c1ccc(Cl)cc1` (relative stereo) to `C/C(=N\NC(=O)[C@@H]1C[C@H]1c1ccc(C(C)(C)C)cc1)c1ccc(F)cc1` (relative stereo), the EC50 rises from 6.6 nM to 16 nM (2.4-fold).

Compared with `COc1cccc(/C(C)=N/NC(=O)C2CC2)c1`, `COc1cccc(/C(C)=N/NC(=O)[C@@H]2C[C@H]2c2ccccc2)c1` (relative stereo) is lower in EC50: over 50000 nM for the first, 42 nM for the second. The second is the more potent here.

`C/C(=N\NC(=O)[C@@H]1C[C@H]1c1ccccc1)c1cccc(Br)c1` (relative stereo) and `C/C(=N\NC(=O)[C@@H]1C[C@H]1c1ccccc1)c1cccc(C)c1` (relative stereo) are within 1.5-fold of each other in EC50: 56 nM for the first, 58 nM for the second.

Going from `C/C(=N\NC(=O)[C@@H]1C[C@H]1c1ccccc1)c1ccc(Cl)cc1` (relative stereo) to `C/C(=N\NC(=O)[C@@H]1C[C@H]1c1ccccc1)c1ccc(F)cc1` (relative stereo), the EC50 rises from 20 nM to 52 nM (2.6-fold).

First: C/C(=N\NC(=O)[C@@H]1C[C@H]1c1ccccc1)c1ccc(C2CCCCC2)cc1 (relative stereo)
Second: C/C(=N\NC(=O)[C@@H]1C[C@H]1c1ccccc1)c1ccc(C)cc1 (relative stereo)
The EC50 of the first is 2.7-fold higher: 24 nM for the first, 9 nM for the second. The second is the more potent here.

Going from `C/C(=N\NC(=O)[C@@H]1C[C@H]1c1ccccc1)c1cccc(NC(=O)c2ccccc2F)c1` (relative stereo) to `C/C(=N\NC(=O)[C@@H]1C[C@H]1c1ccc(C(C)(C)C)cc1)c1cccc(NC(=O)c2ccccc2F)c1` (relative stereo), the EC50 falls from 9100 nM to 770 nM (12-fold). The second is the more potent here.

Going from `C/C(=N\NC(=O)[C@@H]1C[C@H]1c1ccccc1)c1ccc(C)cc1C` (relative stereo) to `C/C(=N\NC(=O)[C@@H]1C[C@H]1c1ccccc1)c1cccc(C)c1C` (relative stereo), the EC50 rises from 170 nM to 800 nM (4.7-fold).

Compared with `COc1ccc(/C(C)=N/NC(=O)[C@@H]2C[C@H]2c2ccccc2)cc1OC` (relative stereo), `C/C(=N\NC(=O)[C@@H]1C[C@H]1c1ccccc1)c1ccc(C)c(C)c1` (relative stereo) is 120-fold lower in EC50: 450 nM for the first, 3.9 nM for the second. The second is the more potent here.

First: C/C(=N\NC(=O)[C@@H]1C[C@H]1c1ccc(C(C)(C)C)cc1)c1ccccc1 (relative stereo)
Second: C/C(=N\NC(=O)[C@@H]1C[C@H]1c1ccccc1)c1ccc(O)cc1 (relative stereo)
The EC50 of the first is 6.5-fold higher: 15 nM for the first, 2.3 nM for the second.

Compared with `C/C(=N\NC(=O)[C@@H]1C[C@H]1c1ccccc1)c1cccc([N+](=O)[O-])c1` (relative stereo), `C/C(=N\NC(=O)[C@@H]1C[C@H]1c1ccccc1)c1ccc([N+](=O)[O-])cc1` (relative stereo) is 4-fold lower in EC50: 250 nM for the first, 62 nM for the second.

First: C/C(=N\NC(=O)[C@@H]1C[C@H]1c1ccccc1)c1ccccc1Cl (relative stereo)
Second: C/C(=N\NC(=O)[C@@H]1C[C@H]1c1ccccc1)c1ccccc1O (relative stereo)
The EC50 of the first is 1.8-fold lower: 320 nM for the first, 570 nM for the second.

Compared with `C/C(=N\NC(=O)[C@@H]1C[C@H]1c1ccccc1)c1cccc(NC(=O)c2cccs2)c1` (relative stereo), `C/C(=N\NC(=O)[C@@H]1C[C@H]1c1ccccc1)c1cccc(O)c1` (relative stereo) is 67-fold lower in EC50: 6300 nM for the first, 94 nM for the second. The second is the more potent here.

First: C/C(=N\NC(=O)[C@@H]1C[C@H]1c1ccccc1)c1ccc(Cl)c(Cl)c1 (relative stereo)
Second: C/C(=N\NC(=O)[C@@H]1C[C@H]1c1ccccc1)c1ccc(Br)cc1 (relative stereo)
The EC50 of the first is 6.5-fold lower: 72 nM for the first, 470 nM for the second.

`C/C(=N\NC(=O)[C@@H]1C[C@H]1c1ccccc1)c1ccc(NC(=O)c2ccco2)cc1` and `C/C(=N\NC(=O)[C@H]1C[C@@H]1c1ccccc1)c1ccc(NC(=O)c2ccco2)cc1` (relative stereo) are the same in EC50: 0.34 nM for the first, 0.34 nM for the second.

`CC(=O)Nc1ccc(/C(C)=N/NC(=O)[C@@H]2C[C@H]2c2ccccc2)cc1` (relative stereo) and `C/C(=N\NC(=O)[C@@H]1C[C@H]1c1ccccc1)c1ccc(NC(=O)C2CC2)cc1` (relative stereo) are within 1.5-fold of each other in EC50: 2.6 nM for the first, 2.1 nM for the second.

Going from `C/C(=N\NC(=O)[C@@H]1C[C@H]1c1ccccc1)c1ccccc1` (relative stereo) to `C/C(=N\NC(=O)[C@@H]1C[C@H]1c1ccccc1)c1ccc(-c2ccccc2)cc1` (relative stereo), the EC50 falls from 47 nM to 1.3 nM (36-fold). The second is the more potent here.

Going from `COc1ccc(/C(C)=N/NC(=O)[C@@H]2C[C@H]2c2ccccc2)cc1` (relative stereo) to `C/C(=N\NC(=O)[C@@H]1C[C@H]1c1ccccc1)c1ccc(NC(=O)c2ccc(Cl)s2)cc1` (relative stereo), the EC50 falls from 4 nM to 0.95 nM (4.2-fold).
